# Assay results reported in ChEMBL document CHEMBL2311361, “Diminutive effect on T and B-cell proliferation of non-cytotoxic α-santonin derived 1,2,3-triazoles: a report” (Eur J Med Chem, 2013).
# Experiment: Cytotoxicity against in Balb/c mouse T cells at 10^-5 M after 48 hrs by MTT assay
# Format: cell-based
# Conditions: t-cell, 10 µM
# In short: (§1)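 Spleens taken aseptically from Balb/c mice (18–22 g). Single-cell suspension made in incomplete RPMI, RBCs lysed with Tris-ammonium chloride, cells washed, resuspended in complete RPMI and checked for viability by trypan blue. Cells seeded at 1 × 10⁶ cells/mL. Compounds in DMSO tested at 1×10⁻⁴, 1×10⁻⁵ and 1×10⁻⁶ M, 48 h, 37 °C, 5% CO₂.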
row,Compound,Activity
1,COc1ccc(-n2nncc2COc2cc(C)c3c(c2C)[C@@H]2OC(=O)[C@@H](C)[C@@H]2CC3)cc1OC,Non-toxic
2,Cc1cc(OCc2cnnn2-c2ccc(Br)cc2)c(C)c2c1CC[C@H]1[C@H](C)C(=O)O[C@@H]21,Non-toxic
3,C#CCOc1cc(C)c2c(c1C)[C@@H]1OC(=O)[C@@H](C)[C@@H]1CC2,Non-toxic

# Experiment: Immunosuppressive activity in Balb/c mouse T cells assessed as inhibition of concanavalin A-induced cell proliferation at 10^-4 M after 48 hrs by MTT assay
# Format: functional
# Conditions: not given
# In short: as §1
row,Compound,inhibition at 100 µM
1,C#CCOc1cc(C)c2c(c1C)[C@@H]1OC(=O)[C@@H](C)[C@@H]1CC2,12.2%

# Experiment: Immunosuppressive activity in Balb/c mouse B cells assessed as inhibition of LPS-induced cell proliferation at 10^-4 M after 48 hrs by MTT assay
# Format: functional
# Conditions: not given
# In short: as §1
row,Compound,inhibition at 100 µM
1,Cc1cc(OCc2cnnn2-c2ccc(Br)cc2)c(C)c2c1CC[C@H]1[C@H](C)C(=O)O[C@@H]21,15.4%
2,C#CCOc1cc(C)c2c(c1C)[C@@H]1OC(=O)[C@@H](C)[C@@H]1CC2,36.8%

# Experiment: Immunosuppressive activity in Balb/c mouse T cells assessed as inhibition of concanavalin A-induced cell proliferation at 10^-6 M after 48 hrs by MTT assay
# Format: functional
# Conditions: Mus musculus, Balb/c, T-cell, 48 h
# In short: as §1
row,Compound,inhibition at 1 µM
1,Cc1cc(OCc2cnnn2-c2ccc(Br)cc2)c(C)c2c1CC[C@H]1[C@H](C)C(=O)O[C@@H]21,1.21%

# Experiment: Immunosuppressive activity in Balb/c mouse B cells assessed as inhibition of LPS-induced cell proliferation at 10^-5 M after 48 hrs by MTT assay
# Format: functional
# Conditions: not given
# In short: as §1
row,Compound,inhibition at 10 µM
1,COc1ccc(-n2nncc2COc2cc(C)c3c(c2C)[C@@H]2OC(=O)[C@@H](C)[C@@H]2CC3)cc1OC,0.85%
2,C#CCOc1cc(C)c2c(c1C)[C@@H]1OC(=O)[C@@H](C)[C@@H]1CC2,22.2%

# Experiment: Immunostimulant activity in Balb/c mouse T cells assessed as inhibition of concanavalin A-induced cell proliferation at 10^-4 M after 48 hrs by MTT assay
# Format: functional
# Conditions: Mus musculus, Balb/c, T-cell, 48 h
# In short: as §1
row,Compound,inhibition at 100 µM
1,COc1ccc(-n2nncc2COc2cc(C)c3c(c2C)[C@@H]2OC(=O)[C@@H](C)[C@@H]2CC3)cc1OC,90.2%
2,Cc1cc(OCc2cnnn2-c2ccc(Br)cc2)c(C)c2c1CC[C@H]1[C@H](C)C(=O)O[C@@H]21,48.8%

# Experiment: Cytotoxicity against in Balb/c mouse B cells at 10^-5 M after 48 hrs by MTT assay
# Format: cell-based
# Conditions: 10 µM
# In short: as §1
row,Compound,Activity
1,COc1ccc(-n2nncc2COc2cc(C)c3c(c2C)[C@@H]2OC(=O)[C@@H](C)[C@@H]2CC3)cc1OC,Non-toxic
2,Cc1cc(OCc2cnnn2-c2ccc(Br)cc2)c(C)c2c1CC[C@H]1[C@H](C)C(=O)O[C@@H]21,Non-toxic
3,C#CCOc1cc(C)c2c(c1C)[C@@H]1OC(=O)[C@@H](C)[C@@H]1CC2,Non-toxic

# Experiment: Immunostimulant activity in Balb/c mouse B cells assessed as inhibition of LPS-induced cell proliferation at 10^-4 M after 48 hrs by MTT assay
# Format: functional
# Conditions: not given
# In short: as §1
row,Compound,inhibition at 100 µM
1,COc1ccc(-n2nncc2COc2cc(C)c3c(c2C)[C@@H]2OC(=O)[C@@H](C)[C@@H]2CC3)cc1OC,12.8%

# Experiment: Immunostimulant activity in Balb/c mouse T cells assessed as inhibition of concanavalin A-induced cell proliferation at 10^-6 M after 48 hrs by MTT assay
# Format: functional
# Conditions: not given
# In short: as §1
row,Compound,inhibition at 1 µM
1,COc1ccc(-n2nncc2COc2cc(C)c3c(c2C)[C@@H]2OC(=O)[C@@H](C)[C@@H]2CC3)cc1OC,75.6%
2,C#CCOc1cc(C)c2c(c1C)[C@@H]1OC(=O)[C@@H](C)[C@@H]1CC2,24.4%

# Experiment: Immunostimulant activity in Balb/c mouse B cells assessed as inhibition of LPS-induced cell proliferation at 10^-6 M after 48 hrs by MTT assay
# Format: functional
# Conditions: not given
# In short: as §1
row,Compound,inhibition at 1 µM
1,COc1ccc(-n2nncc2COc2cc(C)c3c(c2C)[C@@H]2OC(=O)[C@@H](C)[C@@H]2CC3)cc1OC,15.4%
2,Cc1cc(OCc2cnnn2-c2ccc(Br)cc2)c(C)c2c1CC[C@H]1[C@H](C)C(=O)O[C@@H]21,26.5%

# Experiment: Immunosuppressive activity in Balb/c mouse T cells assessed as inhibition of concanavalin A-induced cell proliferation at 10^-5 M after 48 hrs by MTT assay
# Format: functional
# Conditions: not given
# In short: as §1
row,Compound,inhibition at 10 µM
1,C#CCOc1cc(C)c2c(c1C)[C@@H]1OC(=O)[C@@H](C)[C@@H]1CC2,1.21%

# Experiment: Cytotoxicity against in Balb/c mouse B cells at 10^-6 M after 48 hrs by MTT assay
# Format: cell-based
# Conditions: 1 µM
# In short: as §1
row,Compound,Activity
1,COc1ccc(-n2nncc2COc2cc(C)c3c(c2C)[C@@H]2OC(=O)[C@@H](C)[C@@H]2CC3)cc1OC,Non-toxic
2,Cc1cc(OCc2cnnn2-c2ccc(Br)cc2)c(C)c2c1CC[C@H]1[C@H](C)C(=O)O[C@@H]21,Non-toxic
3,C#CCOc1cc(C)c2c(c1C)[C@@H]1OC(=O)[C@@H](C)[C@@H]1CC2,Toxic

# Experiment: Immunostimulant activity in Balb/c mouse B cells assessed as inhibition of LPS-induced cell proliferation at 10^-5 M after 48 hrs by MTT assay
# Format: functional
# Conditions: not given
# In short: as §1
row,Compound,inhibition at 10 µM
1,Cc1cc(OCc2cnnn2-c2ccc(Br)cc2)c(C)c2c1CC[C@H]1[C@H](C)C(=O)O[C@@H]21,36.8%

# Experiment: Immunosuppressive activity in Balb/c mouse B cells assessed as inhibition of LPS-induced cell proliferation at 10^-6 M after 48 hrs by MTT assay
# Format: functional
# Conditions: not given
# In short: as §1
row,Compound,inhibition at 1 µM
1,C#CCOc1cc(C)c2c(c1C)[C@@H]1OC(=O)[C@@H](C)[C@@H]1CC2,29.9%

# Experiment: Immunostimulant activity in Balb/c mouse T cells assessed as inhibition of concanavalin A-induced cell proliferation at 10^-5 M after 48 hrs by MTT assay
# Format: functional
# Conditions: not given
# In short: as §1
row,Compound,inhibition at 10 µM
1,COc1ccc(-n2nncc2COc2cc(C)c3c(c2C)[C@@H]2OC(=O)[C@@H](C)[C@@H]2CC3)cc1OC,15.8%
2,Cc1cc(OCc2cnnn2-c2ccc(Br)cc2)c(C)c2c1CC[C@H]1[C@H](C)C(=O)O[C@@H]21,2.43%

# Experiment: Cytotoxicity against in Balb/c mouse B cells at 10^-4 M after 48 hrs by MTT assay
# Format: cell-based
# Conditions: 100 µM
# In short: as §1
row,Compound,Activity
1,COc1ccc(-n2nncc2COc2cc(C)c3c(c2C)[C@@H]2OC(=O)[C@@H](C)[C@@H]2CC3)cc1OC,Toxic
2,Cc1cc(OCc2cnnn2-c2ccc(Br)cc2)c(C)c2c1CC[C@H]1[C@H](C)C(=O)O[C@@H]21,Non-toxic
3,C#CCOc1cc(C)c2c(c1C)[C@@H]1OC(=O)[C@@H](C)[C@@H]1CC2,Non-toxic

# Experiment: Cytotoxicity against in Balb/c mouse T cells at 10^-6 M after 48 hrs by MTT assay
# Format: cell-based
# Conditions: t-cell, 1 µM
# In short: as §1
row,Compound,Activity
1,COc1ccc(-n2nncc2COc2cc(C)c3c(c2C)[C@@H]2OC(=O)[C@@H](C)[C@@H]2CC3)cc1OC,Non-toxic
2,Cc1cc(OCc2cnnn2-c2ccc(Br)cc2)c(C)c2c1CC[C@H]1[C@H](C)C(=O)O[C@@H]21,Non-toxic
3,C#CCOc1cc(C)c2c(c1C)[C@@H]1OC(=O)[C@@H](C)[C@@H]1CC2,Toxic

# Experiment: Cytotoxicity against in Balb/c mouse T cells at 10^-4 M after 48 hrs by MTT assay
# Format: cell-based
# Conditions: t-cell, 100 µM
# In short: as §1
row,Compound,Activity
1,COc1ccc(-n2nncc2COc2cc(C)c3c(c2C)[C@@H]2OC(=O)[C@@H](C)[C@@H]2CC3)cc1OC,Toxic
2,Cc1cc(OCc2cnnn2-c2ccc(Br)cc2)c(C)c2c1CC[C@H]1[C@H](C)C(=O)O[C@@H]21,Non-toxic
3,C#CCOc1cc(C)c2c(c1C)[C@@H]1OC(=O)[C@@H](C)[C@@H]1CC2,Non-toxic
